Values after ≈ are worked out from the molar mass of the structure shown.
Key:
[1] = Intrinsic clearance in rat liver microsomes; type: ADME, Microsome; conditions: read-out: CLH
[2] = biological target: 3',5'-cyclic-AMP phosphodiesterase 4A (Homo sapiens, UniProt P27815); experiment: Inhibition of human full length PDE4A4 expressed in baculovirus infected sf21 cells
[3] = biological target: Phosphodiesterase 4 (Homo sapiens, UniProt P27815+Q08499+Q07343+Q08493); experiment: Inhibition of PDE4 (unknown origin); type: protein assay
[4] = biological target: High affinity 3',5'-cyclic-AMP phosphodiesterase 7A (Homo sapiens, UniProt Q13946); experiment: Inhibition of human full length PDE7A1 expressed in baculovirus infected sf21 cells
[5] = Aqueous solubility of the compound at pH 7.4; conditions: buffer
[6] = Inhibition of cytochrome P450 (unknown origin); type: ADME; conditions: human
[7] = organism: Homo sapiens; experiment: Selectivity ratio of IC50 for human full length PDE7A1 to IC50 for human full length PDE4A4
[8] = biological target: Voltage-gated inwardly rectifying potassium channel KCNH2 (Homo sapiens, UniProt Q12809); experiment: Inhibition of human ERG
In short: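 hERG was tested in a binding-format assay as percent inhibition at a single test concentration of 10 µM.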

Chain of High affinity 3',5'-cyclic-AMP phosphodiesterase 7A (Q13946 whole entry): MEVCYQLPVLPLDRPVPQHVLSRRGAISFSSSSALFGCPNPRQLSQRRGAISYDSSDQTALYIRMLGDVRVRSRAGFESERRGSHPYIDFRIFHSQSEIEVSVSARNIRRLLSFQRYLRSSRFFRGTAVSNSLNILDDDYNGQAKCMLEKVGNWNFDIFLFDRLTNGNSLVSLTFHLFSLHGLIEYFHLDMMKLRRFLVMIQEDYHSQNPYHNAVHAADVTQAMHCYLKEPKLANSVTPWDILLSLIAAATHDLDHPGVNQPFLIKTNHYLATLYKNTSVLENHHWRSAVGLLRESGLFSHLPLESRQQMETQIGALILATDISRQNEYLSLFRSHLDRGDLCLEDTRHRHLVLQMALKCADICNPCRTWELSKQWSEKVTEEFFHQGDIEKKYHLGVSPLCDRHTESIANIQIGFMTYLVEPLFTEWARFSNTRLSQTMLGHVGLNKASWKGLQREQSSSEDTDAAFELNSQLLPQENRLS
Chain of 3',5'-cyclic-AMP phosphodiesterase 4A (P27815 whole entry): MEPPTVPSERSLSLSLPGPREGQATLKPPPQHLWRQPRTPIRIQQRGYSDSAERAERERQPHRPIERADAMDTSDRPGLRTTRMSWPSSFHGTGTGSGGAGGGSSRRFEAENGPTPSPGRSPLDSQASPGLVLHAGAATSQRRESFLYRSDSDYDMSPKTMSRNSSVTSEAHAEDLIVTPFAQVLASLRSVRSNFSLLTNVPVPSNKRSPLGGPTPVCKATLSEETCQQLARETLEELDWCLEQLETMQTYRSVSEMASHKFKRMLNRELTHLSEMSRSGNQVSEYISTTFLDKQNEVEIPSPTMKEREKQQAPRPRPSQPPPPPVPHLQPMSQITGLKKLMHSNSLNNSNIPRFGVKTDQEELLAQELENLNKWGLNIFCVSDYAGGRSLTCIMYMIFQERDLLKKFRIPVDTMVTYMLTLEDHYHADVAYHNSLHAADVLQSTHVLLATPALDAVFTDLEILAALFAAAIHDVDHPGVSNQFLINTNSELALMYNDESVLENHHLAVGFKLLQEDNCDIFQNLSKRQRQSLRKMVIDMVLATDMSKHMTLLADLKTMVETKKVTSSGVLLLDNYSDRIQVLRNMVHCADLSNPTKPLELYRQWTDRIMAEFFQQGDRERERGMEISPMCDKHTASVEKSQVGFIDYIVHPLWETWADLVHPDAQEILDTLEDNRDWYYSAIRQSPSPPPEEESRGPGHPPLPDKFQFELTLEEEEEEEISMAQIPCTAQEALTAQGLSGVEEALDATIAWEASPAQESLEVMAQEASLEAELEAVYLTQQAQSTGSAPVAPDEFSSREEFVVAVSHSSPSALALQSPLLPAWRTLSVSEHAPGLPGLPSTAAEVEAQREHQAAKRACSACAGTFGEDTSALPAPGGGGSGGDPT
Chain of Voltage-gated inwardly rectifying potassium channel KCNH2 (Q12809 whole entry): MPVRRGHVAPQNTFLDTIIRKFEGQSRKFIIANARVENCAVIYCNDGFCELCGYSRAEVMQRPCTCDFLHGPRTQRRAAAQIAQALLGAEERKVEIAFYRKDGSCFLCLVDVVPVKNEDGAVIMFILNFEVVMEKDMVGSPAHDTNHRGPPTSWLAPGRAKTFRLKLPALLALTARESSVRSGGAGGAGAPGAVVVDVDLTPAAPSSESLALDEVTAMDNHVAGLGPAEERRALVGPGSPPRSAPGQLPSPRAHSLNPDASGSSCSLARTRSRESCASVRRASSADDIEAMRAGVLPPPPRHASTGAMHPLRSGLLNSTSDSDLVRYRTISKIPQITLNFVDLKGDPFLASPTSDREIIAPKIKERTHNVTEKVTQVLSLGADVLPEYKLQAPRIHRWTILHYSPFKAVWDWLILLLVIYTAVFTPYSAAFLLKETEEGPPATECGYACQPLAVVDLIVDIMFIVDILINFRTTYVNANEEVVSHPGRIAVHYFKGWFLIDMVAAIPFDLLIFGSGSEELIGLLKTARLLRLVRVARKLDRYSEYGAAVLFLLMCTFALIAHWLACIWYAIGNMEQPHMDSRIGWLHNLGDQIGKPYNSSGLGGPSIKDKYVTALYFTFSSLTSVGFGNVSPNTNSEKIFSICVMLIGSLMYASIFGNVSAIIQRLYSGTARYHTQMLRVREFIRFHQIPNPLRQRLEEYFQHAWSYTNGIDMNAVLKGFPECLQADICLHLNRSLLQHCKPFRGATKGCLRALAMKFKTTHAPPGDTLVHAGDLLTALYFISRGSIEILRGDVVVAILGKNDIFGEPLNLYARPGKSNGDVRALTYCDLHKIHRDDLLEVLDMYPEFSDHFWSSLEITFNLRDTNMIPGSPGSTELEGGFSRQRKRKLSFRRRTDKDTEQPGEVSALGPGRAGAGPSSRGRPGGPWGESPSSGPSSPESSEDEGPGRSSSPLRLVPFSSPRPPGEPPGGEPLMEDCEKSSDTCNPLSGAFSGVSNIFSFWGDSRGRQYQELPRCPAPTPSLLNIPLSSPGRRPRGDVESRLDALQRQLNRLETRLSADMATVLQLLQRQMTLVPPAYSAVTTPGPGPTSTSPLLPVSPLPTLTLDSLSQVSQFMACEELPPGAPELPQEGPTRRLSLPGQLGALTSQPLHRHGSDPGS

Row | Compound | CLint scaled [1] | IC50 [2] | IC50 [4] | also measured
1 | CNc1nc(NC2(C#N)CCC(C)CC2)nc(-n2cncn2)n1 (mixture of isomers) | 37 mL/min/kg | 1.6 nM | – | –
2 | O=S1(=O)CCN(c2nc(NC3CC3)nc(C3CC3)n2)C1 | – | – | – | IC50 [3]: 140 nM
3 | CCCC(C#N)(CCC)Nc1nc(Cl)nc(NC)n1 | – | 60 nM | – | –
4 | CNc1nc(NC2(C#N)CCCC(C)C2)nc(-n2cncn2)n1 (mixture of isomers) | 96 mL/min/kg | 0.2 nM | – | –
5 | CNc1nc(Nc2ccccc2)nc(NC2(C#N)CCCCC2)n1 | – | 56 nM | > 5000 nM | –
6 | CNc1nc(NC2(C#N)CCCCC2C)nc(-n2cncn2)n1 (mixture of isomers) | 86 mL/min/kg | 0.15 nM | – | solubility [5]: 25 µg/mL
7 | CNc1nc(NC2(C#N)CCCCC2)nc(SC)n1 | 579 mL/min/kg | 4.4 nM | 46 nM | –
8 | CNc1nc(C#N)nc(NC2(C#N)CCCCC2)n1 | 122 mL/min/kg | 38 nM | > 1000 nM | –
9 | CNc1nc(Cl)nc(NC2(C#N)CCCCC2)n1 | 867 mL/min/kg | 40 nM | 1070 nM | –
10 | CNc1nc(NC2(C#N)CCCCC2)nc(-n2cnc3ccccc32)n1 | – | 12 nM | > 1000 nM | –
11 | CNc1nc(NC2CCCC2)nc(NC2(C#N)CCCCC2)n1 | – | 59 nM | > 5000 nM | –
12 | C#CC(CC)(CC)Nc1nc(NC)nc(-n2cncn2)n1 | 22 mL/min/kg | 2.7 nM | – | –
13 | CCC(C#N)(CC)Nc1nc(Cl)nc(NC)n1 | – | 87 nM | – | –
14 | N#CC1(Nc2nc(N)nc(Cl)n2)CCCCC1 | – | 1040 nM | – | –
15 | CNc1nc(Cl)nc(NC2CCCCC2)n1 | – | 104 nM | – | –
16 | CCC(C)(C#N)Nc1nc(NC)nc(-n2cncn2)n1 (racemic) | 32 mL/min/kg | 2.4 nM | – | solubility [5]: 50 µg/mL (≈ 183 µM)
17 | CNc1nc(NC2(C#N)CCCCC2)nc(N2CCCC2)n1 | > 276 mL/min/kg | 38 nM | > 5000 nM | –
18 | N#CC1(Nc2nc(Cl)nc(NC3CC3)n2)CCCCC1 | – | 126 nM | – | –
19 | CN(C)c1nc(Cl)nc(NC2(C#N)CCCCC2)n1 | – | 668 nM | – | –
20 | CNc1nc(NC2(C#N)CCCCC2)nc(-n2cncn2)n1 | 52 mL/min/kg | 1.7 nM | > 5000 nM | solubility [5]: 11 µg/mL (≈ 36.7 µM); inhibition (INH) [6]: Not Active; Ratio IC50 [7]: > 1000; inhibition (INH) [8]: Not Active
21 | C#CC1(Nc2nc(Cl)nc(NC)n2)CCCCC1 | – | 149 nM | – | –
22 | CNc1nc(NC2(C#N)CCCCC2)nc(-n2ccnc2)n1 | 52 mL/min/kg | 6.6 nM | 1050 nM | inhibition (INH) [6]: Not Active; inhibition (INH) [8]: Not Active
23 | CCNc1nc(Cl)nc(NC2(C#N)CCCCC2)n1 | – | 232 nM | – | –
24 | CCCC(C#N)(CC)Nc1nc(NC)nc(-n2cncn2)n1 (racemic) | 29 mL/min/kg | 1.1 nM | – | solubility [5]: 76 µg/mL (≈ 252 µM)
